We go through 20 compounds from ChEMBL document CHEMBL1157790, “3'-bromo analogues of pyrimidine nucleosides as a new class of potent inhibitors of Mycobacterium tuberculosis” (J Med Chem, 2010).

For data set [1], the system named is Mycobacterium tuberculosis. The experiment in a line: Antimycobacterial activity against Mycobacterium tuberculosis H37Ra at 25 ug/ml after 4 days. The data set is classed as functional. The procedure, abridged: (§1)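 THP-1 cells, 2 × 10⁵/well, differentiated 3 days with 100 nM PMA, then infected 3 h with ~10⁷ CFU H37Ra. Non-phagocytosed bacteria removed. Compounds at 25, 10, 5 or 1 μg/mL in triplicate, rifampicin or isoniazid controls at 2.5 μg/mL, 4 days. Lysates plated in serial dilution on 7H11, colonies counted at 2-3 weeks. Percent CFU reduction versus untreated control; run twice.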

The test system of data set [2] is Mycobacterium tuberculosis. Briefly: Antimycobacterial activity against Mycobacterium tuberculosis H37Ra at 10 ug/ml after 4 days. The class given is functional. The procedure, abridged: as §1
For data set [3], the system named is Mycobacterium tuberculosis. The experiment in a line: Antimycobacterial activity against Mycobacterium tuberculosis H37Ra at 50 ug/ml after 6 days by microplate alamar blue assay. The data set is classed as functional. Particulars: 144 h. The procedure, abridged: (§2)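 H37Ra from frozen inoculum, 2.5 × 10⁵ CFU/mL final, in 7H9GC medium; compounds from 10 mg/mL DMSO stock tested at 100, 50, 25, 10, 5 and 1 μg/mL in triplicate, run twice. Incubated 6 days, then alamar blue plus Tween 80 added, read after 24 h visually and by fluorescence. Percent inhibition against bacteria-only and medium-only wells; MIC50 is the lowest concentration giving ~50% inhibition.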
For orientation: Resazurin is reduced to fluorescent resorufin, in cell work by metabolically active cells.

For data set [4], the system named is Mycobacterium tuberculosis. The experiment in a line: Antimycobacterial activity against Mycobacterium tuberculosis H37Ra at 5 to 10 ug/ml after 6 days by microplate alamar blue assay. The class given is functional. An outline of the steps:
as §2

The nature of data set [5]: Cytotoxicity against human HuH7 cells assessed as incorporation of [3H]thymidine into DNA after 2 days by scintillation counting. The class given is cell-based, Huh-7. An outline of the steps: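 Huh-7 cells plated at 1 × 10⁴/well, compounds at 200, 100, 50, 10 and 1 μg/mL in triplicate, DMSO control, 2 days at 37 °C. Pulsed with 0.5 μCi/well [³H]-thymidine for 12-18 h, harvested onto filters, and incorporated DNA label counted by liquid scintillation.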

The subject of data set [6] is Mycobacterium tuberculosis. The experiment in a line: Antimycobacterial activity against Mycobacterium tuberculosis H37Ra after 6 days by microplate alamar blue assay. The data set is classed as functional. Particulars: 144 h. An outline of the steps:
as §2

A short description of data set [7]: Cytotoxicity against human HuH7 cells after 2 days by XTT assay. The class given is cell-based, Huh-7. The procedure, abridged: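 Huh-7 cells seeded at 2 × 10⁴/well and allowed to attach 6-8 h, then exposed to 200, 100, 50, 10 and 1 μg/mL compound, DMSO control, 2 days at 37 °C. XTT reagent added for 4 h at 37 °C; absorbance read at 450-500 nm.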
Background: Tetrazolium dyes change colour on reduction, which living cells bring about.

In data set [8] the test system is Mycobacterium tuberculosis. The experiment in a line: Antimycobacterial activity against Mycobacterium tuberculosis H37Ra at 100 ug/ml after 6 days by microplate alamar blue assay. Particulars: 144 h. The data set is classed as functional. The procedure, abridged:
as §2

Data set [9] relates to Mycobacterium tuberculosis. Briefly: Antimycobacterial activity against Mycobacterium tuberculosis H37Ra at 25 ug/ml after 6 days by microplate alamar blue assay. The class given is functional. Particulars: 144 h. The procedure, abridged: as §2
The subject of data set [10] is Mycobacterium tuberculosis. Briefly: Antimycobacterial activity against Mycobacterium tuberculosis H37Ra at 5 ug/ml after 6 days by microplate alamar blue assay. The following applies: 144 h. The data set is classed as functional. The procedure, abridged: as §2
Data set [11] concerns Mycobacterium tuberculosis. Briefly: Antimycobacterial activity against Mycobacterium tuberculosis H37Ra at 10 ug/ml after 6 days by microplate alamar blue assay. Particulars: 144 h. The data set is classed as functional. The procedure, abridged: as §2
In data set [12] the test system is Mycobacterium tuberculosis. The experiment in a line: Antimycobacterial activity against Mycobacterium tuberculosis H37Ra at 1 ug/ml after 6 days by microplate alamar blue assay. The data set is classed as functional. The following applies: 144 h. An outline of the steps:
as §2

For data set [13], the system named is Mycobacterium tuberculosis. The experiment in a line: Antimycobacterial activity against Mycobacterium tuberculosis H37Ra at 2.5 ug/ml after 4 days. The class given is functional. An outline of the steps: as §1

Converted amounts (≈) assume the structure as drawn. A value given as a limit tells only on which side of the number the result lay.

One may read the inhibition as the drop in the measured response relative to a control, in per cent. As a reminder, the CC50 is the concentration at which the toxic effect on the cells reaches its halfway point. Broadly, the MIC50 is the lowest concentration that inhibits either 50% of growth or 50% of the strains tested, depending on the study. Low readings indicate higher susceptibility, high ones lower susceptibility. In the case of `Cc1cn([C@H]2C[C@H](Br)[C@@H](CO)O2)c(=O)[nH]c1=O`, the Activity is 90% in data set [1] and 50% in data set [2]. This compound gave an inhibition at 50 µg/mL in data set [3] of 82%. Further, in data set [4], the “inhibition (INH)” value came to 5%. In addition, the 50% cytotoxic concentration (CC50) at 48 h in data set [5] and in data set [7] was more than 100 µg/mL each time. In data set [6], the MIC50 was found to be 5 µg/mL (≈ 16.4 µM). This compound also registered an inhibition at 100 µg/mL in data set [8] of 100%.
Consider `N[C@@H]1CONC1=O` [CYCLOSERINE], for which, in [9], testing at 25 µg/mL gave an inhibition of 80%. Testing at 50 µg/mL in data set [3] gave an inhibition of 100%. The same compound showed an inhibition at 5 µg/mL in data set [10] of 50%. Moreover, the MIC50 in [6] was determined as 5 µg/mL (≈ 49 µM).
As to `O=c1[nH]c(=O)n([C@@H]2O[C@H](CO)[C@H](O)[C@H]2Br)cc1F`, the inhibition at 25 µg/mL in data set [9] was determined as 50%. For the same compound, the half-maximal cytotoxic concentration (CC50) at 48 h in [5] and in data set [7] was more than 100 µg/mL each time. The same compound displayed an inhibition at 100 µg/mL in [8] of 0%.
Consider `O=c1ccn([C@@H]2O[C@H](CO)[C@H](O)[C@H]2Br)c(=O)[nH]1`, for which the CC50 at 48 h in data set [5] and in data set [7] was more than 100 µg/mL in each case. This compound also registered an inhibition at 100 µg/mL in data set [8] of 0%.
In turn, `Cc1cn([C@H]2C[C@H](Cl)[C@@H](CO)O2)c(=O)[nH]c1=O` came in with an inhibition at 50 µg/mL in [3] of 50%. The CC50 at 48 h in data set [5] and in [7] was more than 100 µg/mL each time. This compound also displayed an MIC50 in [6] of 50 µg/mL (≈ 192 µM). The compound also yielded an inhibition at 100 µg/mL in [8] of 68%.
With `O=c1[nH]c(=O)n([C@H]2C[C@H](I)[C@@H](CO)O2)cc1F`, the cytotoxic concentration (CC50) at 48 h in [5] and in [7] was more than 100 µg/mL each time. This compound also returned an inhibition at 100 µg/mL in data set [8] of 32%.
With `Cc1cn([C@@H]2O[C@H](CO)[C@H](O)[C@H]2Br)c(=O)[nH]c1=O`, testing at 50 µg/mL in [3] gave an inhibition of 60%. In addition, the CC50 at 48 h in data set [5] and in data set [7] was more than 100 µg/mL each time. In addition, in data set [6], the MIC50 is 25 µg/mL (≈ 77.9 µM). Also, at 100 µg/mL the inhibition in data set [8] was 80%.
With `O=c1[nH]c(=O)n([C@H]2C[C@@H](Cl)[C@@H](CO)O2)cc1F`, in [9], testing at 25 µg/mL gave an inhibition of 40%. In data set [3], this compound gave an inhibition at 50 µg/mL of 60%. For the same compound, the CC50 at 48 h in [5] and in data set [7] was more than 100 µg/mL throughout. In data set [6], the MIC50 is 25 µg/mL (≈ 94.5 µM). The compound also returned an inhibition at 100 µg/mL in data set [8] of 90%.
In data set [3], `O=c1[nH]c(=O)n([C@H]2C[C@H](Br)[C@@H](CO)O2)cc1F` displayed an inhibition at 50 µg/mL of 50%. The CC50 at 48 h in [5] and in data set [7] was more than 100 µg/mL each time. Further, the MIC50 in data set [6] came to 50 µg/mL (≈ 162 µM). The compound further came in with an inhibition at 100 µg/mL in data set [8] of 80%.
On to `Cc1cn([C@@H]2O[C@H](CO)[C@@H](Br)[C@@H]2O)c(=O)[nH]c1=O`, for which the Activity in [1] is more than 90%; in data set [2], 80%. Further, at 10 µg/mL the inhibition in data set [11] was 75%. Also, the CC50 at 48 h in data set [5] and in data set [7] was more than 100 µg/mL throughout. In addition, the inhibition at 1 µg/mL in [12] was found to be 50%. The same compound registered an MIC50 in [6] of 1 µg/mL (≈ 3.11 µM). Moreover, in data set [8], the inhibition at 100 µg/mL came to 50%.
As for `O=c1ccn([C@@H]2O[C@H](CO)[C@@H](Br)[C@@H]2O)c(=O)[nH]1`, the CC50 at 48 h in data set [5] and in data set [7] was more than 100 µg/mL throughout. Further, the inhibition at 100 µg/mL in data set [8] was determined as 24%.
`O=c1[nH]c(=O)n([C@H]2C[C@H](Cl)[C@@H](CO)O2)cc1F`: the CC50 at 48 h in data set [5] and in [7] was more than 100 µg/mL throughout. In data set [8], this compound came in with an inhibition at 100 µg/mL of 40%.
In data set [9], `O=c1[nH]c(=O)n([C@@H]2O[C@H](CO)[C@@H](Br)[C@@H]2O)cc1F` yielded an inhibition at 25 µg/mL of 50%. In addition, the CC50 at 48 h in [5] and in data set [7] was more than 100 µg/mL each time. Also, the MIC50 in [6] was 25 µg/mL (≈ 76.9 µM). The compound further registered an inhibition at 100 µg/mL in [8] of 91%.
Take `O=c1[nH]c(=O)n([C@H]2C[C@@H](I)[C@@H](CO)O2)cc1F`: the CC50 at 48 h in [5] and in data set [7] was more than 100 µg/mL each time. Moreover, the inhibition at 100 µg/mL in data set [8] was 40%.
Turning to `Cc1cn([C@H]2C[C@H](I)[C@@H](CO)O2)c(=O)[nH]c1=O`, the CC50 at 48 h in [5] and in data set [7] was more than 100 µg/mL throughout. 100 µg/mL produced 0% inhibition in [8].
Compound `Cc1cn([C@H]2C[C@H](F)[C@@H](CO)O2)c(=O)[nH]c1=O` [ALOVUDINE] gave an inhibition at 100 µg/mL in data set [8] of 0%.
In data set [13], `CO[C@H]1/C=C/O[C@@]2(C)Oc3c(C)c(O)c4c(O)c(c(/C=N/N5CCN(C)CC5)c(O)c4c3C2=O)NC(=O)/C(C)=C\C=C\[C@H](C)[C@H](O)[C@@H](C)[C@@H](O)[C@@H](C)[C@H](OC(C)=O)[C@@H]1C` [RIFAMPIN] displayed an Activity of more than 98%. For the same compound, in [6], the MIC50 is less than 0.5 µg/mL.
`NNC(=O)c1ccncc1` [ISONIAZID] displayed an Activity in data set [13] of more than 98%. Further, at 1 µg/mL the inhibition in data set [12] was 100%. This compound gave an MIC50 in data set [6] of less than 1 µg/mL.
`O=c1[nH]c(=O)n([C@H]2C[C@H](F)[C@@H](CO)O2)cc1F` showed an inhibition at 100 µg/mL in data set [8] of 0%.
As for `O=c1[nH]c(=O)n([C@H]2C[C@@H](Br)[C@@H](CO)O2)cc1F`, in [9], 25 µg/mL produced 40% inhibition. The inhibition at 50 µg/mL in [3] came to 63%. Also, the CC50 at 48 h in data set [5] and in [7] was more than 100 µg/mL each time. This compound also returned an MIC50 in data set [6] of 25 µg/mL (≈ 80.9 µM). In [8], this compound gave an inhibition at 100 µg/mL of 100%.
